Reference: EPA's CvTdb concentration-time database

How the values were obtained:
[1] = test system: rat; test: concentration in blood after dosing; negative times count back from the end of exposure; conditions: inhalation
[2] = test system: human; test: concentration in blood after dosing; negative times count back from the end of exposure; conditions: dosed: ethylbenzene, 33 ppm, inhalation, duration: 7 hr
Summary of the method: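 A PubMed search, classifier screening and manual review identified published in vivo toxicokinetic studies, which together with two structured collections supplied concentration-versus-time and amount-versus-time points. Points were mostly digitised from plot screenshots with WebPlotDigitizer, otherwise copied from tables. Dose, route, subject details and medium were hand-curated from each paper, and sampling and analytical methods are those of the sources, often unreported.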

[3] = test system: rat; test: concentration in blood after dosing
[4] = test system: rat; test: concentration in blood after dosing; conditions: dosed: m-xylene, 5000 ppm, dermal, duration: 4 hr, male, F344
[5] = test system: rat; test: concentration in blood after dosing; conditions: dosed: m-xylene, 5000 ppm, dermal, duration: 4 hr, male, F344; remark: listed apart in the source
[6] = test system: rat; test: concentration in blood after dosing; conditions: dosed: m-xylene, 5000 ppm, dermal, duration: 4 hr, male, F344; remark: listed apart in the source
[7] = test system: rat; test: concentration in blood after dosing; conditions: dosed: m-xylene, 5000 ppm, dermal, duration: 4 hr, male, F344; remark: listed apart in the source
[8] = test system: rat; test: concentration in blood after dosing; conditions: dosed: m-xylene, 5000 ppm, dermal, duration: 4 hr, male, F344; remark: listed apart in the source
[9] = test system: Rat; test: concentration in adipose after dosing; conditions: 144 h; dosed: Tamoxifen citrate; 300 ug/mL; oral; Female; F344
[10] = test system: Rat; test: concentration in adipose after dosing; conditions: 144 h; dosed: Tamoxifen; 300 ug/mL; oral; Female; F344
[11] = test system: Rat; test: concentration in plasma after dosing; conditions: 72 h, 300 ug/mL, oral, Female, F344
[12] = test system: Rat; test: concentration in adipose after dosing; conditions: oral, Female, F344
[13] = test system: Rat; test: concentration in adipose after dosing; conditions: 144 h; dosed: Tamoxifen; 300 ug/mL; oral; Female; F344; remark: listed apart in the source
[14] = test system: Rat; test: concentration in adipose after dosing; conditions: 144 h; dosed: Tamoxifen citrate; 100 ug/mL; oral; Female; F344
[15] = test system: Rat; test: concentration in adipose after dosing; conditions: 144 h; dosed: Tamoxifen citrate; 300 ug/mL; oral; Female; F344; remark: listed apart in the source
[16] = test system: Rat; test: concentration in adipose after dosing; conditions: 144 h; dosed: Tamoxifen citrate; 100 ug/mL; oral; Female; F344; remark: listed apart in the source
[17] = test system: Rat; test: concentration in adipose after dosing; conditions: 72 h; dosed: Tamoxifen citrate; 100 ug/mL; oral; Female; F344
[18] = test system: Rat; test: concentration in adipose after dosing; conditions: 144 h; dosed: Tamoxifen citrate; 300 ug/mL; oral; Female; F344; remark: listed apart in the source
[19] = test system: Rat; test: concentration in adipose after dosing; conditions: 144 h; dosed: Tamoxifen; 300 ug/mL; oral; Female; F344; remark: listed apart in the source

ClC(Cl)(Cl)Cl [carbon tetrachloride]
concentration in blood [ng/mL], [1], dosed: carbon tetrachloride, duration: 120 min
Conditions	100 ppm	1000 ppm
0.1277 h	401	4510
0.2902 h	401	–
0.305 h	–	4270
0.4232 h	340	–
0.4675 h	–	4510
0.6891 h	240	–
0.7039 h	–	4750
0.9551 h	240	–
0.9698 h	–	3670
1.457 h	240	–
1.472 h	–	2640
1.96 h	–	2860
1.975 h	140	–
2.462 h	140	1020
2.965 h	140	1060
3.954 h	40.1	–
3.969 h	–	761
4.944 h	40.1	–
4.974 h	–	701
5.979 h	20	–
5.993 h	–	441
7.013 h	–	220
7.988 h	–	220
8.993 h	–	240
9.983 h	–	160
194 s	–	6310
247 s	501	5190

[1], dosed: carbon tetrachloride, duration: 120 min, during exposure
Conditions	concentration in blood [ng/mL]
-179 s, 1000 ppm	11200
-125 s, 100 ppm	681
-1.941 h, 1000 ppm	5690
-1.867 h, 1000 ppm	7110
-1.852 h, 100 ppm	441
-1.793 h, 100 ppm	601
-1.69 h, 100 ppm	741
-1.675 h, 1000 ppm	7550
-1.527 h, 100 ppm	481
-1.498 h, 1000 ppm	6170
-1.276 h, 1000 ppm	7510
-1.261 h, 100 ppm	421
-1.054 h, 1000 ppm	6930
-1.025 h, 100 ppm	561
-0.8032 h, 100 ppm	601
-0.7884 h, 1000 ppm	7730
-0.5668 h, 1000 ppm	8190
-0.5372 h, 100 ppm	461
-0.3008 h, 100 ppm	881
-0.2861 h, 1000 ppm	10000

ClC(Cl)Cl [chloroform]
[1], dosed: chloroform, 100 ppm, duration: 360 min
Conditions	concentration in blood [µg/g]
0.4971 h	0.55
2.006 h	0.151

[1], dosed: chloroform, 100 ppm, duration: 360 min, during exposure
Conditions	concentration in blood [µg/g]
-31 s	1.02
-5.747 h	0.18
-5.503 h	1.05
-4.997 h	1.05
-3 h	1.25

CCc1ccccc1 [ethylbenzene]
[2]
Conditions	concentration in blood [ng/mL]
0.4921 h	254
0.9902 h	197

[2], during exposure
Conditions	concentration in blood [ng/mL]
-1.491 h	518
-0.514 h	497

[3], dosed: ethylbenzene, 50 ppm, inhalation, duration: 4 hr
Conditions	concentration in blood [ng/mL]
0.4948 h	531
0.9897 h	315
1.498 h	193
1.993 h	146
272 s	821

O=C[O-] [formate]
[3], dosed: methanol, 100 mg/kg, iv, male, CDF(F344)/CrlBR
Conditions	concentration in blood [ng/mL]
0.1321 h	3240
0.4419 h	3230
0.9757 h	3130
1.457 h	3580
1.923 h	2560
2.94 h	2070
4.456 h	1030
5.99 h	73.9
7.984 h	1330
119 s	740

Cc1cccc(C)c1 [m-xylene]
concentration in blood [ng/mL]
Conditions	[4]	[5]	[6]	[7]	[8]
0.5 h	154	5380	3960	6020	2860
1 h	5860	9470	3790	7020	2950
2 h	3840	12100	25600	3450	8160
3 h	3760	15900	5950	9500	8020
4 h	5030	16700	9940	11400	9030

[3], dosed: m-xylene, 5000 ppm, dermal, duration: 4 hr, male, F344
Conditions	concentration in blood [ng/mL]
0.5 h	154
1 h	4110
2 h	4350
3 h	8850
4 h	10500

c1cc2ccc3cccc4ccc(c1)c2c34 [total 14C-pyrene]
[1], dosed: pyrene, male, Wistar, radiolabel
Conditions	concentration in blood [ng/mL]
0.2501 h, 200 mg/m^3, duration: 95 min	1940
0.253 h, 500 mg/m^3, duration: 95 min	16900
0.263 h, 800 mg/m^3, duration: 95 min	41000
0.5176 h, 500 mg/m^3, duration: 95 min	14700
0.5339 h, 800 mg/m^3, duration: 95 min	41000
0.8638 h, 800 mg/m^3, duration: 95 min	43500
0.87 h, 500 mg/m^3, duration: 95 min	12400
0.875 h, 200 mg/m^3, duration: 95 min	1190
1.216 h, 500 mg/m^3, duration: 95 min	9070
1.222 h, 800 mg/m^3, duration: 95 min	42700
1.227 h, 200 mg/m^3, duration: 95 min	1020
1.722 h, 500 mg/m^3, duration: 95 min	6760
1.724 h, 800 mg/m^3, duration: 95 min	34600
1.733 h, 200 mg/m^3, duration: 95 min	990
2.225 h, 500 mg/m^3, duration: 95 min	5300
2.235 h, 800 mg/m^3, duration: 95 min	30300
2.245 h, 200 mg/m^3, duration: 95 min	837
2.901 h, 200 mg/m^3, duration: 95 min	773
2.91 h, 800 mg/m^3, duration: 95 min	24100
2.926 h, 500 mg/m^3, duration: 95 min	4130
3.568 h, 800 mg/m^3, duration: 95 min	21000
3.582 h, 200 mg/m^3, duration: 95 min	714
3.588 h, 500 mg/m^3, duration: 95 min	3380
4.567 h, 800 mg/m^3, duration: 95 min	15500
4.569 h, 200 mg/m^3, duration: 95 min	695
4.577 h, 500 mg/m^3, duration: 95 min	3050
6.023 h, 800 mg/m^3, duration: 95 min	11100
6.027 h, 500 mg/m^3, duration: 95 min	2510
7.481 h, 800 mg/m^3, duration: 95 min	9810
32 min, 200 mg/m^3, duration: 95 min	1460
34 s, 500 mg/m^3, duration: 95 min	15900
79 s, 200 mg/m^3, duration: 95 min	2240

[1], dosed: pyrene, male, Wistar, radiolabel, during exposure
Conditions	concentration in blood [ng/mL]
-28 s, 800 mg/m^3, duration: 95 min	40700
-1.353 h, 200 mg/m^3, duration: 95 min	659
-1.349 h, 500 mg/m^3, duration: 95 min	2480
-1.122 h, 500 mg/m^3, duration: 95 min	6670
-1.119 h, 800 mg/m^3, duration: 95 min	8210
-1.09 h, 200 mg/m^3, duration: 95 min	1400
-0.7764 h, 800 mg/m^3, duration: 95 min	19900
-0.7622 h, 200 mg/m^3, duration: 95 min	2040
-0.7591 h, 500 mg/m^3, duration: 95 min	10200
-0.4362 h, 800 mg/m^3, duration: 95 min	29200
-0.434 h, 200 mg/m^3, duration: 95 min	2250
-0.4242 h, 500 mg/m^3, duration: 95 min	12700

CC/C(=C(/c1ccc(O)cc1)c1ccc(OCCN(C)C)cc1)c1ccccc1 [trans-4-Hydroxytamoxifen]
Conditions	concentration in adipose [ng/g]
[9]	9.08
[10]	5.1
[13]	9.08
[14]	6.12
[15]	5.1
[16]	5.04
[17]	5.3
[18]	10.3
[19]	10.3

[11]
Conditions	concentration in plasma [ng/mL]
dosed: Tamoxifen	1.87
dosed: Tamoxifen citrate	1.87

concentration in adipose [ng/g], [12]
Conditions	72 h	144 h
dosed: Tamoxifen citrate, 100 ug/mL	8.8	4.35
dosed: Tamoxifen citrate, 300 ug/mL	–	2.96
dosed: Tamoxifen, 300 ug/mL	–	2.96
